Screening results as filed in PubChem.
Compounds with a hit are over-represented: about 1.7% of the library has one in this group of screens.
DNMT1 inh: inhibitors of human DNMT1; P26358; DNMT1 molecular beacon, Hinp1I cleavage, fluorescence; inhibition (reported as % activation of signal), % at 10 µM; 360,000 tested, 0.83% active; in the data active = inhibition above about 50%
LMPTP block: blocks human LMPTP phosphatase. recombinant LMPTP-A, OMFP fluorogenic substrate, fluorescence intensity. inhibition, % at 20 µM. 360,000 tested, 0.22% active. AID 651560;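 active = compounds that cut the enzyme signal by at least half of the control window in the single-dose screen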;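 note: plate controls were DMSO wells with enzyme plus substrate for no effect and substrate without enzyme for full effect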
Target sequence (P24666 whole entry, looked up): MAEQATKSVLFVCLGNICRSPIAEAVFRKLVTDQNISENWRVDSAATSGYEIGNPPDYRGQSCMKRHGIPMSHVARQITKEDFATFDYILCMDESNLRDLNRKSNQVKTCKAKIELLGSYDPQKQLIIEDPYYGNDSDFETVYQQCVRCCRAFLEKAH
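material = LMPTP-A | quantity = 0.625 nM enzyme | reagent = OMFP substrate, 400 µM final | buffer or medium = Bis-Tris pH 6.0, DTT, detergent | detection = endpoint fluorescence intensity from OMFP dephosphorylation | dosing = single 20 µM dose | read-out basis = % inhibition relative to no-enzyme and uninhibited control wells | control set = no-enzyme and uninhibited controls | timing = 50 min at room temperature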
SUMO1-SIM PPI: modulators of human SUMO1-mediated protein-protein interactions; SUMO1 binding to a labelled peptide, TR-FRET, 1 h; inhibition, % at 20 µM; 360,000 tested, 0.33% active; AID 602429; in the data active = inhibition above about 37%
Target sequence (P63165 whole entry, looked up): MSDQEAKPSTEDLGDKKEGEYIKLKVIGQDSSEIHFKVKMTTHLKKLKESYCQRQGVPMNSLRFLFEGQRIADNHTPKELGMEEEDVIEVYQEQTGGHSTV
STEP block: STEP (human) phosphatase inhibition | P54829 | recombinant STEP, OMFP fluorogenic substrate, fluorescence | inhibition, % at 20 µM | 360,000 tested, 0.25% active;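 active = inhibition at 20 µM, scaled per plate between control wells, above about 37%, limit read from the data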;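 note: 0% = DMSO with enzyme and substrate and 100% = substrate only without enzyme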
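Test system: STEP tyrosine phosphatase / Reagent: OMFP at 25 µM / Doses: 20 µM, 1% DMSO / Read-out: percent inhibition scaled to no-enzyme and uninhibited-enzyme controls, plate-pattern corrected / Detection: FITC-channel fluorescence of OMFP product / Medium: Bis-Tris buffer pH 6.0, 2.5 mM DTT, 0.005% Tween 20 / Schedule: 20 min at room temperature, dark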
Scp-1 inhibitor: inhibitors of human Scp-1 phosphatase. Recombinant Scp1, phosphopeptide, malachite green phosphate absorbance. inhibition, % at 20 µM. 340,000 tested, 0.88% active. AID 493091;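 active = inhibition above about 50% at 20 µM, limit read from the data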;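 note: plate controls were DMSO wells with enzyme for no effect and wells lacking enzyme for full effect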
Target sequence (Q9GZU7 76-261 limits assumed): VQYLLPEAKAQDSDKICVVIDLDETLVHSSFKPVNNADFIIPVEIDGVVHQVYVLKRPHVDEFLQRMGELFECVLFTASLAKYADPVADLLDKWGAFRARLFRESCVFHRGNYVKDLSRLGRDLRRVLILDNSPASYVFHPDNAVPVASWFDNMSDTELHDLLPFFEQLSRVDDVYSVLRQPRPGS
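Test system: SCP-1 phosphatase catalytic domain, residues 76-261; measured by: colorimetric phosphate reagent with accelerator and stabiliser, absorbance at 630 nm; timing: enzyme reaction 45 min at room temperature, colour 5 min, stabilisation 30 min; also added: Phosphorylated 17-residue peptide substrate; compound dosing: one concentration, 20 µM, with 1.0% DMSO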
Scp1 confirm: Scp-1 (human) inhibition, single-dose confirmed; shares compounds with Scp-1 inhibitor; recombinant SCP-1 catalytic domain, phosphate release, malachite green absorbance; inhibition, % at 20 µM; 2,500 tested, 61% active; AID 540281;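 note: plate controls were DMSO with enzyme for no effect and buffer wells lacking enzyme for full effect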
MG interference: counter-screen for Scp-1 inhibitors: colorimetric interference. 2,500 tested, under 10 active. shares compounds with Scp-1 inhibitor. apparent inhibition (interference), % at 20 µM. Colorimetric interference counterscreen, malachite green absorbance 630 nm. AID 540313;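 note: compounds added after enzyme reaction finished so only phosphate colour detection is probed; plate controls were DMSO wells with completed Scp-1 reaction for no effect and substrate wells lacking enzyme for full effect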
Scp1 DSF: binds human Scp-1, shifting its melting temperature; shares compounds with Scp-1 inhibitor; Recombinant SCP1, Sypro Orange thermal shift Tm; thermal shift relative to vanadate control, % at 40 µM; 1,500 tested, 25% active; AID 540329;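 active = substances whose mean melting-temperature shift, as a percentage of the reference inhibitor's shift, reaches about 5.3%, limit read from the data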;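 note: 0% = Tm of DMSO wells and 100% = Tm with sodium orthovanadate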
DNMT1 interf DR: counter-screen for DNMT1 inhibitors: spectral interference, dose response. 200 tested, under 10 active. molecular beacon fluorescence. IC50, µM. AID 602382. shares compounds with DNMT1 inh; call rule not given here
DNMT1 confirm: confirmation of human DNMT1 inhibitors; shares compounds with DNMT1 inh; DNMT1 molecular beacon HinP1I cleavage, fluorescence; inhibition, % at 10 µM; 2,300 tested, 8% active;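 active = average inhibition of at least 30% in the single-concentration confirmation test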
Beacon interf: shows spectral interference in the DNMT1 beacon assay. DNMT1 molecular beacon spectral interference counterscreen, fluorescence 485/520. 2,300 tested, 1% active. shares compounds with DNMT1 inh. activation (fluorescence interference), % at 10 µM;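 active = activation of at least 30% at 10 µM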;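 note: DNMT1 catalytic domain with a HinP1I cleavage step and a FAM/dabcyl DNA beacon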
* = called active by the depositor; . = not tested or not shown.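 Rule for the calls, unless noted: active = inhibition of at least 30% at 20 µM; inactive = the rest.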

SMILES | DNMT1 inh | LMPTP block | SUMO1-SIM PPI | STEP block | Scp-1 inhibitor | Scp1 confirm | MG interference | Scp1 DSF | DNMT1 confirm | Beacon interf | others
Cn1nc(C(F)(F)F)c(-c2cccc(C(F)(F)F)c2)c1NC(=O)Nc1ccc(F)cc1 | 12 | 3 | 4 | 0 | -11 | . | . | . | . | .
C[C@@H]1CN([C@H](C)CO)C(=O)c2cc(C#CC3CC3)cnc2O[C@H]1CN(C)S(C)(=O)=O | 2 | -2 | 3 | 1 | . | . | . | . | . | .
C#CCNC(=O)C[C@@H]1C[C@@]2(C(=O)OC)CCCCC=C2N(CCCCCCCC)C1=O | . | 2 | 3 | . | . | . | . | . | . | .
Cc1ccc2nc(/C(C#N)=C/c3ccc(-c4cccc([N+](=O)[O-])c4)o3)[nH]c2c1 | 83* | 44 | -5 | 94* | 90* | 73* | -1 | 11* | -1 | -4
Cc1ccc(S(=O)(=O)c2cc3c(=O)n4ccccc4nc3n(Cc3ccco3)c2=N)cc1 | 69* | 25 | 4 | 5 | 66* | 14 | 5 | . | 1 | -2
CCCCCCNC(=O)c1cc(-c2ccco2)nc2ccccc12 | 106* | 6 | -8 | 10 | 71* | 67* | -14 | 2 | 9 | 7
CCCCn1c(N)c(N(CC(C)C)C(=O)CCCc2cccs2)c(=O)[nH]c1=O | 0 | -1 | 5 | -3 | 7 | . | . | . | . | .
O=C(N/N=C/c1ccco1)C1CC1c1ccccc1 (stereo unspecified) | 92* | 6 | 0 | 4 | 60* | 48* | -14 | -14 | 21 | 4
C=C1CN(CC(=O)OC)S(=O)(=O)c2ccccc21 | 4 | 0 | -6 | -5 | -1 | . | . | . | . | .
Cc1cc(-c2ccccc2)nc2c(Br)c(C(=O)O)nn12 | 52* | 2 | 5 | 13 | 95* | 61* | -19 | 8.2* | 2 | 5
COCC(=O)N1CCC(Oc2ccc(C(=O)N(C)C(C)c3ccon3)cc2)CC1 (stereo unspecified) | -1 | 0 | 1 | -2 | -14 | . | . | . | . | .
CCc1ccc(Nc2nnc(SCC(=O)NC(=O)CN3CCCC3=O)s2)cc1 | 64* | 14 | 9 | 35 | 65* | 48* | -10 | -6 | 1 | 0
C[C@H](CO)N1C[C@H](C)[C@@H](CN(C)S(=O)(=O)c2cn(C)cn2)Oc2ccc(NC(=O)Nc3ccc4c(c3)OCO4)cc2C1=O | -1 | 0 | -4 | -1 | -5 | . | . | . | . | .
O=C(COC(=O)/C=C/c1ccco1)Nc1ncc(C(F)(F)F)cc1Cl | 71* | 13 | -2 | 33 | 76* | 56* | -15 | 6.1* | 18 | 3
O=C(NC1CCC(O)CC1)c1cc(-c2ccco2)nc2ccccc12 (stereo unspecified) | 57* | 10 | 0 | 2 | 51* | 57* | -13 | 5 | 13 | 3
Cc1cc(C)c(C)c(S(=O)(=O)N[C@@H](C)C(=O)OCc2cc(=O)n3cc(Br)ccc3n2)c1C | 71* | 5 | -11 | -1 | 69* | 65* | -5 | 5.7* | 3 | 2
Cc1cccc(C(=O)Nc2ccc(C(=O)N/N=C/c3ccco3)cc2)c1 | 72* | 20 | 0 | 21 | 77* | 56* | -13 | -8 | 5 | 2
CC1C(=O)N(Cc2cn(CCC3OCCO3)nn2)CCS(=O)(=O)N1Cc1ccc(-c2ccc(F)nc2)cc1 (stereo unspecified) | 5 | -1 | 0 | 0 | . | . | . | . | . | .
C=CCOc1ccc(C=NNc2ccc(S(=O)(=O)Nc3ccccc3C(=O)O)cc2[N+](=O)[O-])cc1OC | 90* | 100* | 69* | 100* | 71* | 82* | -19 | 15* | 110* | -12 | DNMT1 interf DR=>99
